Assay: Treatment-emergent adverse events, SAD period
Assay type: in vivo, human
In short: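 Double-blind, placebo-controlled study in healthy men and nonchildbearing women aged 18–55 y. The SAD period gave one fasted oral dose; the MAD period gave fed dosing q.d. for 10 days, plus a separate b.i.d. cohort. TEAEs, serious AEs and discontinuation AEs were monitored ≥28 days after the last dose. Vital signs, physical exam, 12-lead ECG, hematology, clinical chemistry and urinalysis were also recorded. Data summarized descriptively.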

Cn1cc(-c2cn3nccc3c(-c3cnn([C@]4(CC#N)C[C@@H](C#N)C4)c3)n2)cn1 [PF‐06826647]
0 n (%): Participants with TEAEs: Periorbital hemorrhage (SAD 30 mg (n = 8)) | Participants with TEAEs: Peripheral swelling (SAD 30 mg (n = 8)) | Participants with TEAEs: Pruritus (SAD 30 mg (n = 8)) | Participants with TEAEs: Rash (SAD 30 mg (n = 8)) | Participants with TEAEs: Skin and subcutaneous tissue disorders (SOC) (SAD 30 mg (n = 8)) | Participants with TEAEs: Urticaria (SAD 30 mg (n = 8)) | Participants with TEAEs: Alanine aminotransferase increased (SAD 100 mg (n = 7)) | Participants with TEAEs: Aspartate aminotransferase increased (SAD 100 mg (n = 7)) | Participants with TEAEs: Investigations (SOC) (SAD 100 mg (n = 7)) | Participants with TEAEs: Peripheral swelling (SAD 100 mg (n = 7)) | Participants with AEs (SAD 400 mg (n = 8)) | Participants with TEAEs: Alanine aminotransferase increased (SAD 400 mg (n = 8)) | Participants with TEAEs: Aspartate aminotransferase increased (SAD 400 mg (n = 8)) | Participants with TEAEs: Edema (SAD 400 mg (n = 8)) | Participants with TEAEs: Face edema (SAD 400 mg (n = 8)) | Participants with TEAEs: Gastrointestinal disorders (SOC) (SAD 400 mg (n = 8)) | Participants with TEAEs: General disorders and administration site conditions (SOC) (SAD 400 mg (n = 8)) | Participants with TEAEs: Headache (SAD 400 mg (n = 8)) | Participants with TEAEs: Injury, poisoning, and procedural complications (SOC) (SAD 400 mg (n = 8)) | Participants with TEAEs: Investigations (SOC) (SAD 400 mg (n = 8)) | Participants with TEAEs: Nausea (SAD 400 mg (n = 8)) | Participants with TEAEs: Nervous system disorders (SOC) (SAD 400 mg (n = 8)) | Participants with TEAEs: Periorbital hematoma (SAD 400 mg (n = 8)) | Participants with TEAEs: Periorbital hemorrhage (SAD 400 mg (n = 8)) | Participants with TEAEs: Peripheral swelling (SAD 400 mg (n = 8)) | Participants with TEAEs: Pruritus (SAD 400 mg (n = 8)) | Participants with TEAEs: Rash (SAD 400 mg (n = 8)) | Participants with TEAEs: Skin and subcutaneous tissue disorders (SOC) (SAD 400 mg (n = 8)) | Participants with TEAEs: Urticaria (SAD 400 mg (n = 8)) | Participants with TEAEs: Edema (SAD 1,600 mg (n = 6)) | Participants with TEAEs: Face edema (SAD 1,600 mg (n = 6)) | Participants with TEAEs: Gastrointestinal disorders (SOC) (SAD 1,600 mg (n = 6)) | Participants with TEAEs: Headache (SAD 1,600 mg (n = 6)) | Participants with TEAEs: Injury, poisoning, and procedural complications (SOC) (SAD 1,600 mg (n = 6)) | Participants with TEAEs: Nausea (SAD 1,600 mg (n = 6)) | Participants with TEAEs: Nervous system disorders (SOC) (SAD 1,600 mg (n = 6)) | Participants with TEAEs: Periorbital hematoma (SAD 1,600 mg (n = 6)) | Participants with TEAEs: Periorbital hemorrhage (SAD 1,600 mg (n = 6)) | Participants with TEAEs: Pruritus (SAD 1,600 mg (n = 6)) | Participants with TEAEs: Rash (SAD 1,600 mg (n = 6)) | Participants with TEAEs: Skin and subcutaneous tissue disorders (SOC) (SAD 1,600 mg (n = 6)) | Participants with TEAEs: Urticaria (SAD 1,600 mg (n = 6))
1 (16.7) n (%): Participants with TEAEs: Alanine aminotransferase increased (SAD 1,600 mg (n = 6)) | Participants with TEAEs: Aspartate aminotransferase increased (SAD 1,600 mg (n = 6)) | Participants with TEAEs: General disorders and administration site conditions (SOC) (SAD 1,600 mg (n = 6)) | Participants with TEAEs: Investigations (SOC) (SAD 1,600 mg (n = 6)) | Participants with TEAEs: Peripheral swelling (SAD 1,600 mg (n = 6))
2 (33.3) n (%): Participants with AEs (SAD 1,600 mg (n = 6))
3 n: AEs (SAD 1,600 mg (n = 6))
1 (14.3) n (%): Participants with AEs (SAD 100 mg (n = 7)) | Participants with TEAEs: Edema (SAD 100 mg (n = 7)) | Participants with TEAEs: Face edema (SAD 100 mg (n = 7)) | Participants with TEAEs: Gastrointestinal disorders (SOC) (SAD 100 mg (n = 7)) | Participants with TEAEs: General disorders and administration site conditions (SOC) (SAD 100 mg (n = 7)) | Participants with TEAEs: Headache (SAD 100 mg (n = 7)) | Participants with TEAEs: Injury, poisoning, and procedural complications (SOC) (SAD 100 mg (n = 7)) | Participants with TEAEs: Nausea (SAD 100 mg (n = 7)) | Participants with TEAEs: Nervous system disorders (SOC) (SAD 100 mg (n = 7)) | Participants with TEAEs: Periorbital hematoma (SAD 100 mg (n = 7)) | Participants with TEAEs: Periorbital hemorrhage (SAD 100 mg (n = 7)) | Participants with TEAEs: Pruritus (SAD 100 mg (n = 7)) | Participants with TEAEs: Rash (SAD 100 mg (n = 7)) | Participants with TEAEs: Skin and subcutaneous tissue disorders (SOC) (SAD 100 mg (n = 7)) | Participants with TEAEs: Urticaria (SAD 100 mg (n = 7))
0 n: SAEs (SAD 30 mg (n = 8)) | Severe AEs (SAD 30 mg (n = 8)) | AEs leading to study drug dose reduction or interruption (SAD 100 mg (n = 7)) | SAEs (SAD 100 mg (n = 7)) | Severe AEs (SAD 100 mg (n = 7)) | AEs (SAD 400 mg (n = 8)) | AEs leading to study drug dose reduction or interruption (SAD 400 mg (n = 8)) | SAEs (SAD 400 mg (n = 8)) | Severe AEs (SAD 400 mg (n = 8)) | AEs leading to study drug dose reduction or interruption (SAD 1,600 mg (n = 6)) | SAEs (SAD 1,600 mg (n = 6)) | Severe AEs (SAD 1,600 mg (n = 6))
9 n: AEs (SAD 100 mg (n = 7))

Source: publication PMC7993274 (Clinical and Translational Science, 2020)
